Assay outcomes deposited in PubChem BioAssay by several laboratories.
This is a sample that favours compounds with a hit; in the whole collection about 1.3% have one here.
NSD2 HMT inh = inhibitors of human histone methyltransferase NSD2 | O96028 | NSD2 peptide methylation, AlphaScreen, 120 min | inhibition, % at 12.5 µM | hit rate 0.54% among 310,000 | AID 743445; in the data active means inhibition above about 50%
TDP2 absorb = blocks human TDP2 phosphodiesterase activity; O95551; recombinant TDP2, T5PNP hydrolysis, p-nitrophenol absorbance 415 nm; inhibition, % at 12.8 µM; hit rate 0.34% among 370,000; AID 720702;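 active means inhibition above the mean of all tested compounds plus 3 SD, set per campaign, cut at about 25% in these data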;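 further: 0% = DMSO with enzyme and 100% = buffer with substrate but no TDP2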
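Test system: human TDP2 enzyme; Input: 120 nM TDP2 per well; Buffer or medium: Mg2+-containing Tris-HCl buffer, pH 7.5; Reagent: 5 mM T5PNP; Dosing: 12.8 µM single point, 1% DMSO; Incubation: reaction 2 h, 37 °C; Detection: p-Nitrophenol epi absorbance; Read-out: % inhibition relative to enzyme-containing and enzyme-free wells; Replicates: single well per compound.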
UCH37 DUB inh = human UCH37 deubiquitinating enzyme inhibition | hit rate 0.33% among 330,000 | purified proteasome/UCH37, Ub-AMC cleavage fluorescence | inhibition, % (concentration not given with the values) | AID 588478 | Q9Y5K5;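 active means mean inhibition over replicate wells above about 20%, limit read from the data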;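 further: 0% = compound-free wells with enzyme and 100% = wells lacking proteasome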
Target sequence (Q9Y5K5 whole entry, looked up): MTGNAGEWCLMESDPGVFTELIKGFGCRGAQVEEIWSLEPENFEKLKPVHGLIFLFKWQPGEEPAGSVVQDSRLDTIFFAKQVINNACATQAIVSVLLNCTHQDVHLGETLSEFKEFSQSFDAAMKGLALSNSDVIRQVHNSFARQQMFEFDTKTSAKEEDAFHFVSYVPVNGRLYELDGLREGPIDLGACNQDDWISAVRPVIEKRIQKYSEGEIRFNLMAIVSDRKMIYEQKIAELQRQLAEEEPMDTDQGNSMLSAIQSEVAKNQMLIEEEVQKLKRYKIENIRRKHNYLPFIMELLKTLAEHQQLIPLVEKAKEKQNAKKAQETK
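assay system = human UCH37 enzyme supplied as purified proteasome complex | amount = proteasome at 0.15 nM in the dispensed enzyme solution | schedule = 30 min compound-proteasome preincubation then 25 min substrate reaction, room temperature | measured by = fluorescence, ex 355 nm, em 460 nm | benchmarks = no-proteasome wells (full inhibition) and compound-free wells (no inhibition)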
LEDGF integ inh = blocks HIV-1 LEDGF/p75-dependent DNA integration; TR-FRET IN-LEDGF/p75 DNA integration, Eu/Cy5; inhibition, % at 3.7 µM; hit rate 0.64% among 370,000; AID 743269;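 active means inhibition above the screen-wide mean plus 3 SD, cut at about 13% in these data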;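 further: signal is the Cy5 over europium emission ratio at 671 and 618 nm; 0% = plate median of compound wells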
Casp6 inh = blocks human caspase-6 cleavage activity | purified caspase-6, Z-VEID-R110 cleavage fluorescence | inhibition, % at 12.5 µM | P55212 | hit rate 0.53% among 350,000;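 active means mean inhibition across replicates at least about 35%, with every replicate also reaching that limit, limit read from the data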;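 further: 0% = median of neutral control wells and 100% = no fluorescence left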
Target sequence (P55212 24-179 limits assumed): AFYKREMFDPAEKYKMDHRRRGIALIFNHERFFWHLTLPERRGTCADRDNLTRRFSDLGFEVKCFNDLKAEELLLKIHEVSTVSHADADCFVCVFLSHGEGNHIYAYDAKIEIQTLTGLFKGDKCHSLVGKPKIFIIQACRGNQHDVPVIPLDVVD
Target sequence (P55212 194-293 limits assumed): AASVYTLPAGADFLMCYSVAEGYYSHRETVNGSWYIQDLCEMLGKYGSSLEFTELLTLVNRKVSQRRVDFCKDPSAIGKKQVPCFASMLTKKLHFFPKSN
* hit, by the source's call; / = not tested or not shown.

SMILES	NSD2 HMT inh	TDP2 absorb	UCH37 DUB inh	LEDGF integ inh	Casp6 inh
O=C(O)CCCC(=O)OCCCc1cc2ccccc2c(=O)o1	/	7	/	0	37*
N#CC1=C(N)NC(SCC(=O)O)=C(C#N)C12CCCC2	0	2	7	2	/
Cc1ccc(C=Nn2c(C3CCCCC3)n[nH]c2=S)s1	/	/	3	/	/
CC(C)CCNC(=O)C1CCN(S(=O)(=O)c2ccc3nc4c(c(C(=O)O)c3c2)CCCCC4)CC1	-1	10	4	-2	4
Oc1ccc(/C=N/Nc2cc(N3CCCC3)nc(N3CCCC3)n2)cc1O	110*	-4	/	33*	17
CC(Cc1ccccc1)=NNC(=O)CCCCCC(=O)NN=C(C)Cc1ccccc1	/	/	0	/	/
C(=NNc1nc(Nc2ccccc2)nc(N2CCOCC2)n1)c1c[nH]c2ccccc12	/	/	1	/	/
CC(=NNC(N)=S)c1cc(-c2ccccc2)c(-c2ccccc2)s1	/	/	-15	/	/
Cn1c(=O)c2c(ncn2CC(=O)NN=Cc2ccco2)n(C)c1=O	/	/	-2	/	/
C/C(CCc1ccc2c(c1)OCO2)=N\NC(=O)c1ccccc1	/	-9	/	2	0
COc1ccc(C=NNC(=O)c2c(C)nnn2-c2nonc2N)cc1OC	/	/	-23	/	/
CCOC(=O)C=c1sc(=Cc2ccc(C#N)cc2)c(=O)n1CC(=O)NCc1ccco1	/	/	-4	/	/
COC1=C(Nc2ccccc2OC)C(=O)c2ccccc2C1=O	74*	3	8	-4	1
CCOC(=O)NNc1ccccc1	-3	12	2	0	-1
CCc1cc(C(=O)O)c(NC(=O)/C=C/c2ccc(OC)c(OC)c2)s1	4	-11	24*	1	-3
CCOc1ncccc1C(=O)OC(C)C(=O)Nc1ccc(N2CCOCC2)cc1 (configuration not stated)	-2	-14	2	-6	35*
CC1CCN(C(=O)COC(=O)/C=C/c2ccco2)CC1	15	5	5	4	49*
O=C(CN1CCCCC1)NN=Cc1ccccc1OCc1ccccc1	/	/	1	/	/
CCOC(=O)c1ccc(S(=O)(=O)N2CCC(C(=O)N3CCN(c4ccccc4OC)CC3)CC2)cc1	3	4	3	-1	48*
COc1ccc(NC(=O)c2cc3cccc(OC)c3oc2=Nc2ccc(C(=O)O)cc2)cc1OC	13	11	24*	-3	-2
CCOC(=O)c1sc(NC(=O)C2C3C=CC(C3)C2C(=O)O)nc1C (configuration not stated)	1	-2	0	3	55*
CC(=NNC(=O)c1ccc(NS(=O)(=O)c2cccs2)cc1)c1ccc(Cl)cc1	/	/	6	/	/
COC(=O)c1ccc(C=NN2CCN(c3ccccc3)CC2)cc1	/	/	2	/	/
O=C(O)c1cc(NN=Cc2ccc(-c3ccc(F)cc3)o2)ccc1Cl	/	/	-16	/	/
CN(N=Cc1cccs1)c1cc(=O)n(C)c(=O)[nH]1	/	/	21*	/	/
SMILES	NSD2 HMT inh	TDP2 absorb	UCH37 DUB inh	LEDGF integ inh	Casp6 inh
CCCCc1ccc(C(C)=NNc2cc(N3CCOCC3)nc(C)n2)cc1	/	/	0	/	/
CC(C)(C)N1C(=O)[C@H]2[C@@H](c3ccc(Br)cc3)N3C(=O)N(c4ccccc4)C(=O)[C@@]3(Cc3ccccc3)[C@H]2C1=O	/	1	27*	0	2
Cc1oc2c(c1C(=O)NCc1cccnc1)C(=O)c1ccccc1C2=O	/	/	22*	/	/
CC(=O)Oc1ccc(C=NNS(=O)(=O)c2ccccc2)cc1	/	/	5	/	/
CC(CN1CCCCC1)C(=O)NNC(=O)C12CC3CC(CC(C3)C1)C2 (configuration not stated)	-3	-12	0	-6	43*
Cc1nc2ccccc2cc1C(=O)NN=Cc1ccccc1[N+](=O)[O-]	/	/	2	/	/
CC1(OC(=O)C2CCCC2)C(=O)C=C2C=C3CCCCN3C=C2C1=O (configuration not stated)	/	/	3	/	/
O=C(O)C1CSC(c2ccco2)N1 (configuration not stated)	38	0	/	48*	86*
CC1CCC2(CC1)NC(=O)N(CC(=O)Nc1sc3c(c1C(N)=O)CCC3)C2=O (configuration not stated)	2	-5	-2	9	42*
CCCCn1c(N)c(N(CC(C)C)C(=O)CC(NC(=O)c2ccccc2)c2ccccc2)c(=O)[nH]c1=O (configuration not stated)	-3	-15	1	4	65*
CCOC(=O)NC(=O)/C(C#N)=C\Nc1sccc1C(=O)OC	1	-4	28*	-8	-1
CCOC(=O)c1sc2nc(-c3ccco3)c3c(c2c1N)CC(C)(C)OC3	/	20	/	42*	/
O=C(O)c1ccc2c(c1)C1C=CCC1C(c1ccncc1)N2 (configuration not stated)	20	2	4	2	2
CCc1nnc(NC(=O)CSc2ccc(-c3ccco3)nn2)s1	/	4	4	0	3
Cn1c(=O)c2sccc2n(CC(=O)NCCC2=CCCCC2)c1=O	-6	17	/	-1	-2
COC(=O)c1cc[n+](CC(=O)c2ccccc2)cc1	-11	-5	23*	1	/
CN(C)c1ccc(C(CNC(=O)c2ccccc2F)c2c[nH]c3ccccc23)cc1 (configuration not stated)	2	-5	26*	1	-5
COc1cc(C(C(=O)NC2CCCC2)N(Cc2ccco2)C(=O)c2snc(C(N)=O)c2N)cc(OC)c1OC (configuration not stated)	-3	1	-72	2	-1
CC(C1SC(=S)NC1=O)C1SC(=S)NC1=O (configuration not stated)	31	12	/	-12	68*
CN1CCN(C2=C(NS(=O)(=O)c3cccs3)C(=O)c3ccccc3C2=O)CC1	6	20	9	2	47*
CC(OC(=O)C1=Cc2ccccc2OC1)C(=O)NC1CCCC1 (configuration not stated)	0	-4	-5	2	1
COc1ccc(OC)c(N(CC(=O)Nc2ccccc2)S(C)(=O)=O)c1	-2	3	2	0	37*
Cc1cc(C)n2c(Nc3ccc4c(c3)OCCO4)c(-c3cc4ccccc4o3)nc2n1	/	-2	/	-2	-1
COc1ccc(-c2csc3ncnc(N4CCN(S(=O)(=O)c5cccc(Br)c5)CC4)c23)cc1	1	5	0	3	1
COc1ccccc1NC(=O)C(C)OC(=O)CCC1CCCCC1 (configuration not stated)	10	-6	-1	2	53*
SMILES	NSD2 HMT inh	TDP2 absorb	UCH37 DUB inh	LEDGF integ inh	Casp6 inh
CC(C)(C)NC(=O)C1CCN(S(=O)(=O)c2cccc3nsnc23)CC1	-2	0	1	-1	55*
Cc1oc(-c2ccc(Cl)cc2)cc1-c1nn2c(-c3ccoc3C)nnc2s1	20	18	4	29*	/
Cc1ccccc1CS(=O)(=O)CCC(=O)NCCCN1CCN(c2ccccc2F)CC1	2	1	33*	-4	-22
O=C(NNc1ccccc1[N+](=O)[O-])Nc1ccc(Cl)c(Cl)c1	1	-15	1	-3	17
O=C(C=NO)Nc1ccccc1	/	/	0	/	/
O=C(N/N=C/C1CC=CCC1)c1ccc(Cl)cc1O (configuration not stated)	-1	3	/	-2	62*
O=C(O)c1ccc(C=NN2CCN(Cc3ccc(Cl)cc3)CC2)cc1	/	/	2	/	/
CCOc1cccc(C=NN=Cc2cccc(OCC)c2O)c1O	/	/	10	/	/
Cc1ccc(C(=O)C2=C(O)C(=O)N(CCCN3CCOCC3)C23C(=O)N(C)c2ccccc23)o1 (configuration not stated)	-3	-7	6	1	/
